Assay results as given in ChEMBL document CHEMBL4308843, “Identification of ABX-1431, a Selective Inhibitor of Monoacylglycerol Lipase and Clinical Candidate for Treatment of Neurological Disorders” (J Med Chem, 2018).

How the values were obtained:
[1] = target: T1, Platelet-activating factor acetylhydrolase (Homo sapiens, UniProt Q13093); assay: Inhibition of PLA2G7 derived from human PC3 cell lysates preincubated for 30 mins followed by JW912 addition after 30 mins by gel-based ABPP assay; type: subcellular, Lysate
T1 sequence (Q13093 whole entry): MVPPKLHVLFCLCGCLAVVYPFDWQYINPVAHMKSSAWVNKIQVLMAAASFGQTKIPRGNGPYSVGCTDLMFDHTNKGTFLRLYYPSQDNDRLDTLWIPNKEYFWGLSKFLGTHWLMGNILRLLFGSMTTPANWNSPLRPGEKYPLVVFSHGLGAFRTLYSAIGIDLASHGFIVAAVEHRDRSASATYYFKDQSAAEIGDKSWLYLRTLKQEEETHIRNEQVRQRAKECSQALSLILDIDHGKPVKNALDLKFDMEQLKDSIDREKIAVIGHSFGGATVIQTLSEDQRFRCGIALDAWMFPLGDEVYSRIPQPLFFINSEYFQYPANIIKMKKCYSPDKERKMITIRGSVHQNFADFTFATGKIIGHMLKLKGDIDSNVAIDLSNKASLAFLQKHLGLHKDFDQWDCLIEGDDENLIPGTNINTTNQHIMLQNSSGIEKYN

Cytochrome P450 1A2 = target: T2, Cytochrome P450 1A2 (Homo sapiens, UniProt P05177); assay: Inhibition of recombinant human CYP1A2; type: ADME
T2 sequence (P05177 whole entry): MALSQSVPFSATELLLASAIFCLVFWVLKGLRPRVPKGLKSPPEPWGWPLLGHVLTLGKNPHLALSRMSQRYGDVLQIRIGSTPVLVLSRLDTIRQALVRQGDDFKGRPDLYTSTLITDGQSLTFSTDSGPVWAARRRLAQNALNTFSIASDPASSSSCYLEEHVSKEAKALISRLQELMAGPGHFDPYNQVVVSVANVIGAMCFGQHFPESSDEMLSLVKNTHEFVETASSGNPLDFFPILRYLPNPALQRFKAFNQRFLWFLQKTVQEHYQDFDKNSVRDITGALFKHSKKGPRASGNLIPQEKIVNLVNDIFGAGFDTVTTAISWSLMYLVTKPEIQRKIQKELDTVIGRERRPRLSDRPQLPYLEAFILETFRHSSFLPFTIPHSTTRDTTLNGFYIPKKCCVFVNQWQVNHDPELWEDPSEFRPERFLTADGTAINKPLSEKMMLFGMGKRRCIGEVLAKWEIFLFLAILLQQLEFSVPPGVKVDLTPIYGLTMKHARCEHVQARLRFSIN

[2] = Half life in Sprague-Dawley rat at 1 mg/kg, iv by LC-MS analysis; type: ADME, organism-based; conditions: in vivo
How it was run: (§1)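 Rats (n = 3 per route) were dosed at 1 mg/kg iv (70% PEG400 in HPBCD/saline) or 5 mg/kg po (70% PEG400 in 0.5% CMC/saline), fasted overnight to 4 h post-dose. Jugular-catheter blood (~100 µL) was sampled to 24 h into 400 µL acetonitrile to stop esterases. Samples were quantified by HPLC-MS/MS, with noncompartmental analysis.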

[3] = Tmax in Sprague-Dawley rat at 1 mg/kg, iv or 5 mg/kg, po by LC-MS analysis; type: ADME, organism-based; conditions: in vivo; how it was run: as §1
Rattus norvegicus = assay: Antinociceptive activity in po dosed Sprague-Dawley rat brain assessed as inhibition of MGLL activity measured after 4 hrs post dose in presence of FP-Rh probe by gel-based ABPP assay; type: functional
How it was run: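 Male Sprague Dawley rats, 6–12 weeks old, given single oral doses (0.03–10 mg/kg) in 0.5% methylcellulose at 5 mL/kg. Brains were taken 4 h post-dose and forebrain sections excised from one hemisphere. Brain proteome was labeled with FP-Rh (1 µM, 30 min) and analyzed by SDS-PAGE with in-gel fluorescence. Band intensity was normalized to vehicle.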

Mus musculus [4] = assay: In vivo inhibition of ABHD6 in po dosed ICR mouse brain measured 4 hrs post dose in presence of FP-Rh probe by gel-based ABPP assay; type: functional
How it was run: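 Male ICR mice, 6–12 weeks old, given single oral doses (0.5–32 mg/kg, n = 3) in PEG400:ethanol:PBS (7/2/1 v/v/v) at 5 mL/kg. Brains were removed 4 h later and one hemisphere processed for gel-based ABPP. Proteome was labeled with FP-Rh (1 µM, 30 min) and read by in-gel fluorescence relative to vehicle.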

[5] = Half life in Beagle dog at 1 mg/kg, iv by LC-MS analysis; type: ADME, organism-based, Canis lupus familiaris; conditions: in vivo
How it was run: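 Male beagle dogs (n = 3 per route), 10–12 months old, were dosed at 1 mg/kg iv or po in PEG400/ethanol/PBS (7/2/1), fasted overnight to 2 h post-dose. Peripheral venous blood was sampled to 24 h into K2EDTA and plasma frozen at −80 °C. Plasma was quantified by HPLC-MS/MS, with noncompartmental analysis.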

[6] = Stability in Sprague-Dawley rat plasma; type: ADME, cell-free
Mus musculus [7] = assay: In vivo inhibition of MGLL in po dosed ICR mouse brain assessed as increase in 2-AG measured at 4 hrs post dose by LC-MS/MS analysis; type: functional, organism-based
How it was run: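 Male ICR mice, 6–12 weeks old, single oral gavage 0.5–32 mg/kg in PEG400:ethanol:PBS (7/2/1), 5 mL/kg, n = 3. Killed at 4 h; one brain hemisphere for gel-based ABPP with FP-Rh (MGLL band quantified), the other for 2-AG by LC-MS/MS.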

Cytochrome P450 3A5 = Cytochrome P450 3A5 (Homo sapiens, UniProt P20815); assay: Inhibition of recombinant human CYP3A5; type: ADME
Cytochrome P450 3A5, sequence (P20815 whole entry): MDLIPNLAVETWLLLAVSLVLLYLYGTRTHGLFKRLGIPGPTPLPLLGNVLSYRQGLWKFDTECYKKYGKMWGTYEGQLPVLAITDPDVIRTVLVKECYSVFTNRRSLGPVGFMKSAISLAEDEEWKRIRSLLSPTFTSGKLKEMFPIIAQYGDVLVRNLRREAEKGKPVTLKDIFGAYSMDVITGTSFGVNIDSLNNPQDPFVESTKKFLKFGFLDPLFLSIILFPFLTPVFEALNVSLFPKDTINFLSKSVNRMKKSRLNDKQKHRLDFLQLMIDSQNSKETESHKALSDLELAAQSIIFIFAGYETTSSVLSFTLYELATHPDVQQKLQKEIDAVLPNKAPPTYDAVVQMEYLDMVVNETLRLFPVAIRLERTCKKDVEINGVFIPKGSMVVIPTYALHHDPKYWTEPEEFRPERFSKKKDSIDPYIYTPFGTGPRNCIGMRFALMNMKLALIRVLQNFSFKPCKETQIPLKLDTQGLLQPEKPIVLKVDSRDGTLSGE

With `O=C(OC(C(F)(F)F)C(F)(F)F)N1CCN(Cc2ccc(C(F)(F)F)cc2N2CCCC2)CC1` [ELCUBRAGISTAT] the IC50 [1] was > 10 µM, the IC50 (Cytochrome P450 1A2) was > 50 µM and the half-life [2] was 3.6 h. For the same compound, the Tmax [3] was 8 h, the ED50 (Rattus norvegicus) was 0.5 mg/kg and the ED50 (Mus musculus [4]) was 32 mg/kg. For the same compound, the half-life [5] was 6.1 h, the Stability [6] was “Unstable” and the inhibition (Mus musculus [7]) was “Dose-dependent effect”. The IC50 (Cytochrome P450 3A5) was > 50 µM.
